# Screening results: PubChem, several laboratories
# The list is not random: actives were taken first. Their share in the collection is about 4.4%.
# MsrA inh: inhibits bovine methionine sulfoxide reductase A. purified bovine MsrA, absorbance read-out. AID 651718. 360,000 tested, 0.75% active. inhibition, % at 15.5 µM; in the data active means inhibition above about 4.5%;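 further: 0% = vehicle wells with enzyme and 100% = reference inhibitor wells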
# AHR act: activates the human aryl hydrocarbon receptor; 320,000 tested, 2.5% active; P35869; AHR-responsive luciferase reporter cells, luminescence; activation, % at 5 µM; in the data active means activation above about 47%;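 further: 0% = vehicle wells and 100% = reference agonist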
# Tb MetRS inh: Trypanosoma brucei MetRS inhibition; purified T. brucei MetRS, ATP depletion, Kinase-Glo luminescence; 360,000 tested, 0.4% active; inhibition, % at 11.9 µM;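 active means inhibition above a per-plate cutoff of the control wells' mean inhibition plus 3 SD, cut at about 5.5% in these data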;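 further: 0% = DMSO wells median and 100% = median of wells with control inhibitor compound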
#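 Dosing: 11.9 µM single point; system: parasite MetRS enzyme; technique: luminescence of leftover ATP; times: 15 min enzyme-compound preincubation, 2 h reaction, 10 min detection, 25 °C; replicates: each compound tested once; read-out basis: percent inhibition relative to median high and low control wells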
# bovine MsrA act: activators of bovine methionine sulfoxide reductase A | 360,000 tested, 0.3% active | AID 602163 | activation, % at 10.6 µM | purified bovine MsrA, absorbance read-out; in the data active means activation above about 7.5%;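 further: 0% = vehicle and 100% = reference activator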
# m5-HT2A agonist: agonists of mouse serotonin 5-HT2A receptor (HTR2A). P35363. CHO-K1 mHTR2A beta-arrestin complementation, luminescence; percent of 30 µM serotonin response. activation, % at 7.6 µM. 360,000 tested, 0.66% active. AID 624169;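 active means activation above a run cutoff, the mean activation of all tested compounds plus 3 SD, cut at about 14% in these data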;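 further: 0% = plate median of compound wells and 100% = 30 µM serotonin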
# Target sequence (P35363 whole entry, looked up): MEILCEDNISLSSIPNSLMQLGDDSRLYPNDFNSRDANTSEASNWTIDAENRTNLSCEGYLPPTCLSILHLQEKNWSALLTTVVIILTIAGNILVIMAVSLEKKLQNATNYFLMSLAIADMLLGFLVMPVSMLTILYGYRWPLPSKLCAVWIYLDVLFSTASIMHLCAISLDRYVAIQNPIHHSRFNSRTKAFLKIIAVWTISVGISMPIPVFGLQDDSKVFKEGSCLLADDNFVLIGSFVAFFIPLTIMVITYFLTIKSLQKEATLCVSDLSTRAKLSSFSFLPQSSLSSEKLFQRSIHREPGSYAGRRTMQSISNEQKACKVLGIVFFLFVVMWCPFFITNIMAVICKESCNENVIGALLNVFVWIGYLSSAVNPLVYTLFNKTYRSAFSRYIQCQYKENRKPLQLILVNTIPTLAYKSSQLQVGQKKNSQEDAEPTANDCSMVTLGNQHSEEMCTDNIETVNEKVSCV
# AI-2 QS mod: Vibrio harveyi AI-2 quorum sensing modulation; activity change, % at 7.5 µM; 300,000 tested, 0.4% active; Vibrio harveyi JMH597 AI-2 luminescence/OD600 ratio, 9 h; hits give low values; strain lacks LuxN and CqsS sensors; 0 = neutral-control median; in the data active means activity change below about -75%, passing the limit was not always enough;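 further: luminescence divided by OD600 gain over 9 h not by final OD600 alone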
# * = called active by the depositor; / = not tested or not shown.
SMILES,MsrA inh,AHR act,Tb MetRS inh,bovine MsrA act,m5-HT2A agonist,AI-2 QS mod
COc1ccc(/C=N/Nc2cc(C)nc3c(C)cccc23)cc1,-0.1,70.8*,0.2,-4.1,-7.8,1.1
COC(=O)c1cc(N2C(=O)C3C(C2=O)C2(C)C=CC3(C)O2)ccc1Cl (stereo not drawn),/,0.9,/,/,/,-238.3*
Cc1ccc(N(C(=O)CNC(=O)c2ccco2)C(C(=O)NC2CCCCC2)c2cccnc2)cc1 (stereo not drawn),-0.5,9.3,-0.3,-1.9,3.5,16.1
O=C(NCCNC(=O)c1ccc(F)cc1)c1ccc(F)cc1,-0.4,-1.3,-0.1,-4.9,-5.8,23.3
COc1ccc(-c2cc(C(=O)NC(C)c3ccccn3)c3ccccc3n2)cc1OC (stereo not drawn),1.0,7.1,-0.1,-0.6,20.1*,/
COCCn1nnnc1CN1CCC(O)(c2cccc(C(F)(F)F)c2)CC1,0.6,-2.1,-0.6,-2.6,-1.2,6.8
COCCN1Cc2cccc(C(=O)Nc3cccc(C)c3C)c2C1=O,-1.1,3.3,0.2,-2.3,-5.0,-7.3
Cc1sc2nc(CSCC(=O)Nc3ccccc3C#N)[nH]c(=O)c2c1C,0.2,70.1*,-2.0,-15.9,2.5,-2.9
Cc1cc(/C=N/NC(=O)c2ccsc2)c(C)n1-c1cnccn1,2.4,77.5*,-1.1,-10.9,0.9,23.6
Clc1ccsc1-c1ccnc(-n2cccc2)n1,1.0,57.4*,-1.1,-9.1,10.2,31.1
CCCCOCC1CN(CCCC)S(=O)(=O)c2c(Oc3ccc(C)cc3)cccc2O1 (stereo not drawn),0.7,/,/,/,/,/
CCOc1ccccc1NC(=O)N1CCc2ccccc2C1,-1.3,68.4*,-0.3,-4.1,-0.1,0.3
O=C1NC(=O)C(=CC=Cc2ccccc2)S1,4.6*,/,-0.1,-7.3,3.8,/
COCCCNC(=S)N(CCCO)Cc1cc2cc3c(cc2[nH]c1=O)OCO3,1.7,38.5,1.2,-1.8,4.0,/
CCn1c(=O)c(-c2nc3ccccc3[nH]2)c(O)c2ccccc21,2.2,68.8*,/,/,/,7.3
CCN(CC)c1ccc(/C=N/NC(=O)OC)c(O)c1,7.2*,27.5,-1.1,-3.1,1.6,25.7
O=C(Nc1ccc(Br)cn1)c1cccc2ccccc12,-1.0,70.0*,2.0,0.5,-3.5,23.7
Cc1ccc(Cl)cc1Nc1nc(-c2sc(NC(=O)c3ccccc3)nc2C)cs1,/,36.0,/,/,/,16.6
COc1ccc(Oc2cccc3c2S(=O)(=O)N(C2CC2)C[C@@H](COCc2ccccc2)O3)cc1,-0.3,/,/,/,/,/
C[C@@H]1ON(C)[C@H]2C[C@H]3c4cc(Nc5ccccc5)ccc4CCN3C[C@@H]12,1.6,/,/,/,/,/
Cc1cccc(-c2c3c(=O)n(C)c(=O)n(C)c3c3cccnn23)c1,1.2,59.8*,-0.8,-1.4,4.0,22.6
COc1cc(CC(=O)Nc2sc3c(c2C(N)=O)CCCC3)cc(OC)c1OC,1.8,1.2,0.3,-2.1,2.2,29.7
CC(Oc1ccccc1Cl)C(=O)Nc1ccccc1C(=O)N1CCOCC1 (stereo not drawn),-0.5,0.9,-0.5,-2.4,3.3,8.1
Cc1cc(NC(=S)NC(=O)CC(C)C)ccc1Br,0.9,64.0*,0.0,-5.4,0.8,15.7
N/C(=N/OC(=O)c1ccccc1Cl)c1ncc([N+](=O)[O-])s1,0.8,54.1*,-0.1,3.6,-0.7,-86.3*
SMILES,MsrA inh,AHR act,Tb MetRS inh,bovine MsrA act,m5-HT2A agonist,AI-2 QS mod
N#Cc1ccc(S(=O)(=O)N2CCCc3nc(-c4ccc(F)cc4)ccc32)cc1,-0.4,/,/,/,/,/
CC1Oc2ccccc2OC1(O)c1ccc2ccccc2n1 (stereo not drawn),-0.4,51.4*,0.0,-5.4,6.0,11.8
CC1Oc2ccccc2C=C1/C=N/Nc1ccc(C(=O)O)cc1 (stereo not drawn),3.3,-0.2,-0.3,-6.3,2.4,-92.3*
COc1cc(OC)c(NC(=O)c2ccc(F)cc2)cc1Cl,2.1,1.6,-1.1,-14.3,4.2,11.2
COc1ccc(NC(=O)Nc2nnc(-c3ccco3)s2)cc1,0.4,64.4*,-0.2,-4.4,-3.0,7.7
Oc1c(C=Nc2ccccc2Cl)[nH]c2ccccc12,-1.4,57.4*,-0.4,-0.7,-1.5,5.2
CC(C)[C@H](NC(=O)c1cccs1)C(=O)N1CCC[C@H]1C(=O)NCc1ccccc1,0.1,/,/,/,/,/
COC(=O)c1ccc2c(c1)SC1=C(CCCC1=O)N2,-0.3,59.5*,0.0,-5.2,1.6,5.5
C/C(=N/NS(=O)(=O)c1ccccc1)c1ccc(Cl)cc1,1.9,53.2*,0.1,-4.4,-2.6,12.0
Cc1ccc(-c2nnc(-c3ccccc3)c(N3CCOCC3)n2)cc1,2.0,2.5,0.6,-4.7,6.5,15.8
Cc1cc(C)n(CCNC(=O)[C@@H](Cc2ccccc2)NC(=O)[C@H]2O[C@@H](n3ccc(=O)[nH]c3=O)[C@H](O)[C@@H]2O)n1,0.7,/,/,/,/,/
COc1ccc([C@H]2C[C@H](n3cc(COC(=O)c4ccccc4)nn3)[C@@H](O)CN2CC2CCCCC2)cc1,0.8,/,0.7,-0.9,-4.1,/
O=C1C(SCCO)=C(SCCO)C(=O)c2ccccc21,1.0,57.7*,2.1,0.3,-14.4,/
COc1c2ccc(OCC/C(C)=C/C(=O)C=C(C)C)cc2nc2occc12,1.0,75.5*,-0.3,0.4,2.0,/
COc1ccc(OC)c(/C=N/Nc2nncn2/N=C/c2cc(OC)ccc2OC)c1,4.3,51.1*,0.3,2.6,5.9,16.8
C#CCN(C[C@@H]1[C@@H](OC(=O)NCCCCCC)[C@@H](OC(=O)NCCCCCC)Cn2c(=O)ccc(=O)n21)S(=O)(=O)c1ccc(C)cc1,2.0,/,-0.7,-1.6,8.7,/
S=C(N=Nc1ccccc1)NNc1ccccc1,-0.6,53.1*,-1.3,0.1,7.5,1.2
CC(O)CO (stereo not drawn),0.6,-0.6,-0.6,-4.1,5.7,/
C/C(=N\NC(=O)c1cc(C2CC2)nc2ccccc12)c1ccc(C)s1,-0.3,50.6*,-1.1,-12.8,-6.5,21.7
CCc1ccc2oc(-c3ccc(OC)cc3)cc(=Nc3cccc(C(=O)O)c3)c2c1,3.9,-12.2,0.3,-0.9,-8.3,40.6
COc1ccc(CCN2C(=O)CS/C2=N\NC(=O)c2cccs2)cc1OC,-0.3,69.1*,-0.6,-4.1,-0.4,15.9
CC(=O)Nc1ccc(CN(C)c2c(C)nc3ccc(C(=O)N4CCN(c5ccccc5)CC4)cn23)cc1,-0.1,/,-0.2,0.1,4.1,/
O=C(Nc1ccccc1C(=O)NCc1ccco1)c1ccccc1,0.7,0.3,-0.3,-5.0,2.7,14.7
